ChEMBL document CHEMBL4814013, “Scaffold repurposing of fendiline: Identification of potent KRAS plasma membrane localization inhibitors” (Eur J Med Chem, 2021)
Calls of active or inactive are those of the source. No cut-off for these calls is given here.

Columns and labels:
MDCK [1] = assay: Cytotoxicity against dog MDCK cells at 30 uM; assay type: functional, cell-based; details: Canis lupus familiaris
MDCK [2] = assay: Inhibition of ASM in dog MDCK cells co-expressing recombinant full length mGFP-tagged KRAS G12V mutant and mCherry-CAAX assessed as reduction in plasma membrane localization of KRAS mutant incubated for 48 hrs by confocal microscopic analysis relative to control; assay type: cell membranes; details: Canis lupus familiaris
In short: (§1)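 MDCK cells stably co-expressing mGFP-KRAS G12V or mGFP-LactC2 with mCherry-CAAX (HRAS 179–189 C181S/C184S) grown on coverslips in DMEM/10% FBS. Treated 48 h with 0.1% DMSO or graded drug, fixed in 4% paraformaldehyde, then quantitative confocal imaging. Mislocalization scored as the Manders fraction of mCherry-CAAX co-localizing with the GFP probe. IC50 and Emax from three independent experiments.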

[3] = Inhibition of ASM in dog MDCK cells co-expressing recombinant full length mGFP-tagged KRAS G12V mutant and mCherry-CAAX assessed as reduction in plasma membrane localization of KRAS mutant incubated for 48 hrs by confocal microscopic analysis; assay type: cell membranes, Canis lupus familiaris; in short: as §1

Emax (MDCK [2]) | IC50 [3] [µM] | SMILES | Activity (MDCK [1])
0.66 | 11.2 | COc1ccc([C@@H](C)N(CC=C(c2ccccc2)c2ccccc2)CCN(C)C)cc1 | Active
0.62 | 5.2 | C[C@H](c1ccc([N+](=O)[O-])cc1)N(CC=C(c1ccccc1)c1ccccc1)CCN1CCN(C)CC1 | Active
0.52 | 10.1 | COc1ccc([C@@H](C)N(CC=C(c2ccccc2)c2ccccc2)CCF)cc1 | inactive
0.51 | 7.1 | COc1ccc([C@@H](C)N(CC=C(c2ccccc2)c2ccccc2)C(=O)CN2CCN(C)CC2)cc1 | Active
0.89 |  | CCN(CC)CCN(CC=C(c1ccccc1)c1ccccc1)[C@H](C)c1ccc(OC)cc1 | Active
0.86 | 4.4 | COc1ccc([C@@H](C)N(CC=C(c2ccccc2)c2ccccc2)CCN2CCOCC2)cc1 | inactive
0.84 | 14.8 | COc1ccc([C@@H](C)N(C/C=C/c2ccccc2)CCN2CCN(C)CC2)cc1 | inactive
0.83 | 1.5 | C[C@H](c1ccc(F)cc1)N(CC=C(c1ccccc1)c1ccccc1)CCN1CCN(C)CC1 | Active
0.75 | 3.3 | COc1ccc([C@@H](C)N(C)CC=C(c2ccccc2)c2ccccc2)cc1 | inactive

Second part, the compound before the results:

SMILES | Emax (MDCK [2]) | IC50 [3] [µM] | Activity (MDCK [1])
C[C@H](c1ccc(Cl)cc1)N(CC=C(c1ccccc1)c1ccccc1)CCN1CCN(C)CC1 | 0.7 | 3.8 | Active
C[C@H](c1cccc(Cl)c1)N(CC=C(c1ccccc1)c1ccccc1)CCN1CCN(C)CC1 | 0.77 | 11.2 | Active
COc1ccc([C@@H](C)N(CC=C(c2ccccc2)c2ccccc2)CCN2CCNC(=O)C2)cc1 | 0.81 | 7.7 | inactive
COc1ccc([C@@H](C)N(CC=C(c2ccccc2)c2ccccc2)CCCCN2CCN(C)CC2)cc1 | 0.81 |  | Active
COc1ccc([C@@H](C)N(CC=C(c2ccccc2)c2ccccc2)CCN2CCNCC2)cc1 | 0.86 | 1.3 | Active
C[C@H](c1ccccc1)N(CC=C(c1ccccc1)c1ccccc1)CCN1CCN(C)CC1 | 0.79 | 0.6 | Active
COc1ccc([C@@H](C)N(CC=C(c2ccccc2)c2ccccc2)CCN2CCC2)cc1 | 0.69 | 0.5 | Active
COc1ccc([C@H](C)N(CC=C(c2ccccc2)c2ccccc2)CCN2CCN(C)CC2)cc1 | 0.83 | 1.2 | Active
CCN(CC=C(c1ccccc1)c1ccccc1)[C@H](C)c1ccc(OC)cc1 | 0.84 | 10.6 | inactive
COc1ccc([C@@H](C)N(CC=C(c2ccccc2)c2ccccc2)CC(=O)N2CCN(C)CC2)cc1 | 0.73 | 1.1 | inactive
C=CCN(CCN1CCN(C)CC1)[C@H](C)c1ccc(OC)cc1 | 0.76 | 59.3 | inactive
COc1ccc([C@@H](C)N(CC=C(c2ccccc2)c2ccccc2)CCO)cc1 | 0.72 | 0.2 | inactive
COc1ccc([C@@H](C)N(CC=C(c2ccccc2)c2ccccc2)CCN2CCCCC2)cc1 | 0.83 | 0.6 | Active
COc1ccccc1[C@@H](C)N(CC=C(c1ccccc1)c1ccccc1)CCN1CCN(C)CC1 | 0.86 | 3.8 | Active
C=CCN(CC=C(c1ccccc1)c1ccccc1)[C@H](C)c1ccc(OC)cc1 | 0.47 | 13 | inactive
COc1cccc([C@@H](C)N(CC=C(c2ccccc2)c2ccccc2)CCN2CCN(C)CC2)c1 | 0.75 | 2.8 | Active
